# Reference: PMC2118398 (The Journal of Experimental Medicine, 2006)
# Experiments:
# [1] = target: CXCR7 (SDF-1 binding site on MCF-7 cells) (Homo sapiens, UniProt P25106); assay: Radioligand
# CXCR4 (CEM-NKr cells) = CXCR4 (CEM-NKr cells) (Homo sapiens, UniProt P61073); assay: 125I SDF-1 competition binding to CEM-NKr cells
# Procedure, shortened: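 Whole CEM-NKr cells were incubated with 125I SDF-1 in the presence of unlabeled SDF-1α, a CXCR4 antagonist, or a CXCR7 antagonist as competitors. Cell-bound radioactivity was counted in a γ counter.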
# CEM-NKr cells [2] = assay: Calcium mobilization in CEM-NKr cells; format: cell-based, human; conditions: unpublished data
# Procedure, shortened: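 Cells were loaded with the ratiometric intracellular dye Indo-1, and the calcium response was recorded on addition of SDF-1α.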
# CEM-NKr cells [3] = assay: Cell migration of CEM-NKr cells; format: cell-based, human; conditions: unpublished data
# Procedure, shortened: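 Cells in chemotaxis buffer (HBSS with Ca2+, Mg2+, 0.1% BSA) were placed above a 3 or 5 μm pore filter, sized to the cells, with chemokine in the lower chamber. After 90 min at 37°C, filters were removed, CyQuant was added to the lower chamber, and migrated cells were read at 540 nm.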
# [4] = system: human lung carcinoma A549; assay: A549 human lung carcinoma xenograft model; format: in vivo, mouse; conditions: 2 mg/kg intraperitoneally every 2 d; vs vehicle control, P < 0.005
# human CXCR7 (RDC1) = human CXCR7 (RDC1) (Homo sapiens, UniProt P25106); assay: Radioligand; format: binding
# human CXCR7 (RDC1), sequence (P25106 whole entry): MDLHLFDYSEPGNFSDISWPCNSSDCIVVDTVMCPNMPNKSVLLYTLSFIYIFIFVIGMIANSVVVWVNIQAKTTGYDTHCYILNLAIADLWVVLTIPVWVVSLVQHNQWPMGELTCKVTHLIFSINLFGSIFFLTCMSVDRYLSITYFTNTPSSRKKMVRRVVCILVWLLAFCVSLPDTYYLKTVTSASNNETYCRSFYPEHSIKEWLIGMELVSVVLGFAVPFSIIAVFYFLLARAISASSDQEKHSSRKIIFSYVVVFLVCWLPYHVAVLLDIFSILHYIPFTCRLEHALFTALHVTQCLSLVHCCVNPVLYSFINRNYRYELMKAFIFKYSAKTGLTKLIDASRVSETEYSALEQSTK
# [5] = target: CXCR7 (SDF-1 binding site on fetal liver cells) (Mus musculus, UniProt P56485); conditions: 125I SDF-1
# CXCR7 (SDF-1 binding site on fetal liver cells), sequence (P56485 whole entry): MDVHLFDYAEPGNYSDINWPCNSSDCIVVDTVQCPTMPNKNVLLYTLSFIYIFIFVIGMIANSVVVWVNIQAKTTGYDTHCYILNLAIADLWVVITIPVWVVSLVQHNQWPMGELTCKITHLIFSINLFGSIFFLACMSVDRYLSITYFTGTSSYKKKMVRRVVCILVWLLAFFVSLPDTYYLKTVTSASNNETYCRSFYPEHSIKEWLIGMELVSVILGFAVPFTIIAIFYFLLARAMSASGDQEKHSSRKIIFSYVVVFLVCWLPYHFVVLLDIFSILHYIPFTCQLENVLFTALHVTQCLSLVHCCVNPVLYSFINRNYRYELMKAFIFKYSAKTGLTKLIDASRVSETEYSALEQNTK
# [6] = target: CXCR7 on mouse B cell lymphoma BCL1 (Mus musculus, UniProt P56485); assay: 125I SDF-1 binding profile on BCL1 cells; conditions: Fig. 3 B; 100 nM chemokine, 10 μM small molecules
# CXCR7 on mouse B cell lymphoma BCL1, sequence (P56485 whole entry): as above
# Procedure, shortened: (§1)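 Intact cells bound 125I SDF-1 with or without 100 nM unlabelled chemokine, 10 μM CXCR7 antagonist or 10 μM CXCR4 antagonist. Cell-bound radioactivity was counted in a γ counter. CXCR7 binding was taken as binding displaced by unlabelled ligand or the CXCR7 antagonist but not by the CXCR4 antagonist.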
# [7] = target: CXCR7 on human cervical carcinoma HeLa cells (Homo sapiens, UniProt P25106); assay: 125I SDF-1 binding profile on HeLa cells; conditions: Fig. 3 B; 100 nM chemokine, 10 μM small molecules
# CXCR7 on human cervical carcinoma HeLa cells, sequence (P25106 whole entry): as the sequence (P25106 whole entry) above
# Procedure, shortened: as §1
# MCF-7 cells [8] = assay: Calcium mobilization in MCF-7 cells; format: cell-based, human; conditions: agonist response
# Procedure, shortened: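 Cells were loaded with the ratiometric dye Indo-1 and stimulated with 10 nM SDF-1α. The intracellular calcium trace was recorded around ligand addition. The analysis was reproduced in at least 10 independent studies.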
# MCF-7 cells [9] = assay: Cell migration of MCF-7 cells; format: cell-based, human; conditions: agonist response
# Procedure, shortened: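 Cells in HBSS with Ca2+, Mg2+ and 0.1% BSA were placed above a filter (3 or 5 μm pores, chosen by cell size) in a 96-well microchamber, with chemokine below. After 90 min at 37°C in humidified air, the filter was removed. Cells in the lower chamber were quantified with CyQuant fluorescence at 540 nm.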
# CXCR7 (SDF-1 binding site on MCF-7 cells), sequence (P25106 whole entry): as above
# CXCR4 (CEM-NKr cells), sequence (P61073 whole entry): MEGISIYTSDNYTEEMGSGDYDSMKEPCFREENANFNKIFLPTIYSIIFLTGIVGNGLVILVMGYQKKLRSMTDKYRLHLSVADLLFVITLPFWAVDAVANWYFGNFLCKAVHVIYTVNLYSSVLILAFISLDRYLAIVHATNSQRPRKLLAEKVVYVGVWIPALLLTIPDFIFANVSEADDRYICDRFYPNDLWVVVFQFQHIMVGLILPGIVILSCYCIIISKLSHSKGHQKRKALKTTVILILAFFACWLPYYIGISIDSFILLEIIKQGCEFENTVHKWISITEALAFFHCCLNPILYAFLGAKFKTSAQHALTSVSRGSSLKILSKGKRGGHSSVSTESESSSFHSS
compound,measurement,setting,value
c1cc(CN2CCCNCCNCCCNCC2)ccc1CN1CCCNCCNCCCNCC1 [AMD3100],inhibition of 125I SDF-1 binding to MCF-7 cells (in words),[1],not to MCF-7 cells
same,inhibition of 125I SDF-1 binding to CEM-NKr cells (in words),CXCR4 (CEM-NKr cells),inhibited binding
same,inhibition of SDF-1-induced calcium mobilization in CEM-NKr cells,CEM-NKr cells [2],inhibited all functions
same,inhibition of SDF-1-induced cell migration of CEM-NKr cells,CEM-NKr cells [3],inhibited all functions
N[C@@H](Cc1ccc(N(CCCl)CCCl)cc1)C(=O)O [Melphalan],"tumor volume at 49 d, A549 model (positive control)",[4],reduced tumor volume
"I-TAC: CXC chemokine interferon-inducible T cell α chemoattractant, also known as CXCL11",inhibition of 125I SDF-1 binding to MCF-7 cells (in words),[1],strongly displaced
same,inhibition of 125I SDF-1 binding to RDC1 (CXCR7) transfectants (in words),human CXCR7 (RDC1),blocked
same,inhibition of the SDF-1 binding site of E13 embryos of CXCR4-/- mice,[5],inhibited
same,inhibition of 125I SDF-1 binding to BCL1 cells,[6],inhibited
same,inhibition of 125I SDF-1 binding to HeLa cells,[7],inhibited
same,chemokine-induced calcium mobilization in MCF-7 cells,MCF-7 cells [8],failed to induce
same,chemokine-induced migration of MCF-7 cells,MCF-7 cells [9],failed to induce
"IP10: chemokine IP10 (CXCL10), thought to bind only CXCR3",inhibition of 125I I-TAC binding to MCF-7 cells (in words),[1],no inhibitory effect
same,inhibition of 125I SDF-1 binding to MCF-7 cells (in words),[1],no inhibitory effect
"Mig: chemokine Mig (CXCL9), thought to bind only CXCR3",inhibition of 125I I-TAC binding to MCF-7 cells (in words),[1],no inhibitory effect
same,inhibition of 125I SDF-1 binding to MCF-7 cells (in words),[1],no inhibitory effect
